Values after ≈ are worked out from the molar mass of the structure shown. Active and inactive are the calls of the source. The rule behind the calls is not given here.
How the values were obtained:
Bacillus cereus = test: Antibacterial activity against Bacillus cereus assessed as inhibition of visible bacterial growth after 24 hrs; type: functional
Procedure, shortened: (§1)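 Broth microdilution MIC using 2-fold serial dilutions. A. crystallopoietes DSM 20117 was grown in tryptic soy broth, and B. cereus in half-concentrated Mueller–Hinton broth. Final inoculum was 10^5 CFU per well. After 24 h at 37 °C, the MIC was read as the lowest concentration with no visible growth. Values are means of three independent determinations.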

[1] = tested on: Arthrobacter crystallopoietes; test: Antibacterial activity against Arthrobacter crystallopoietes DSM 20117 assessed as inhibition of visible bacterial growth after 24 hrs; type: functional; settings: Crystallibacter crystallopoietes; procedure, shortened: as §1
[2] = Antifungal activity against Colletotrichum falcatum assessed as inhibition of mycelial growth at 100 ug/disc incubated for 10 to 15 days at 25 degC; type: functional
Procedure, shortened: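 Four C. falcatum strains from local sugar cane varieties (BF166, C01148, CP77400, SPF234) on potato dextrose agar; mycelial plug at plate centre, compound-loaded air-dried filter discs (25–200 μg, in methanol, chloroform or DMSO) placed 2 cm away; 10–15 days at 25 °C; zone of mycelial inhibition around disc; solvent discs as negative controls; three repeats in duplicate.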

HCT-116 = test: Cytotoxicity against human HCT116 cells assessed as growth inhibition after 5 days by hemocytometry; type: cell-based
Procedure, shortened: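 HCT-116 cells were seeded at 5 × 10^4 cells/T25 flask in serum medium with 1% penicillin–streptomycin and 1% glutamine, at 37 °C and 5% CO2. Compound at various concentrations was added on day 3, followed by 120 h incubation. Cells were trypsinized, washed and resuspended in HBSS, then hemocytometer-counted. Counts were normalized to untreated control, and IC50 was derived by nonlinear regression.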

[3] = tested on: Mycobacterium tuberculosis; test: Antituberculosis activity against Mycobacterium tuberculosis H37Rv […] incubated for 7 days by Alamar blue assay; type: functional
Procedure, shortened: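 Virulent H37Rv (ATCC 27294) in 96-well plate; compounds from 10 mg/mL DMSO stock, 2-fold dilutions from top 100 μg/mL (1% v/v DMSO final); 7 days at 37 °C; growth by Alamar Blue fluorescence; MIC = lowest concentration giving ≥90% fluorescence inhibition versus untreated bacteria; rifampicin and isoniazid positive controls, 1% DMSO negative control.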

LNCaP = test: Solid tumor cytotoxicity against human LNCAP cells assessed as inhibition of cell colony formation by disc diffusion soft-agar colony formation assay; type: functional, cell-based
Procedure, shortened: (§2)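 Cells plated in soft agar; compound dissolved in 250 μL DMSO, 15 μL applied to a cellulose disc on the plate; after incubation, colony-inhibition zone measured from disc edge to colony growth in zone units (200 zu = 6 mm); solid-tumour selectivity judged as ≥250 zu difference versus leukemia or normal CFU-GM cells.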

MCF7 = test: Solid tumor cytotoxicity against human MCF7 cells assessed as inhibition of cell colony formation by disc diffusion soft-agar colony formation assay; type: functional, cell-based; procedure, shortened: as §2
H125 = test: Solid tumor cytotoxicity against human H125 cells assessed as inhibition of cell colony formation by disc diffusion soft-agar colony formation assay; type: functional, cell-based; procedure, shortened: as §2

| SMILES | MIC (Bacillus cereus) | MIC ([1]; DSM 20117, 24 h) | inhibition zone (IZ) [2] | IC50 (HCT-116; hct-116) | MIC90 ([3]; H37Rv ATCC 27292, 168 h) | inhibition zone (IZ) (LNCaP) | inhibition zone (IZ) (MCF7) | inhibition zone (IZ) (H125) | IC50 (HCT-116; Homo sapiens, HCT-116, 120 h, read-out: IC50) | MIC [1] | MIC90 [3] |
| --- | --- | --- | --- | --- | --- | --- | --- | --- | --- | --- | --- |
| Oc1ccc2nc3ccc(O)cc3nc2c1 | 25 µg/mL (≈ 118 µM) | 25 µg/mL (≈ 118 µM) | inactive | Non-toxic | – | – | – | – | – | – | – |
| COC(=O)CCCCCc1ccccc1/C=C/C(C)=O [LAHORENOIC ACID B] | – | – | – | Non-toxic | 49.5 µg/mL (≈ 180 µM) | – | – | – | – | – | – |
| O=C(O)c1cccc2nc3ccccc3nc12 [PHENAZINE-1-CARBOXYLIC ACID] | – | – | 2 mm | – | 32.9 µg/mL (≈ 147 µM) | Active | Active | Active | 15.6 µM | – | – |
| Oc1ccc2nc3ccccc3nc2c1 | inactive | – | inactive | Non-toxic | – | inactive | inactive | inactive | – | inactive | inactive |

— ChEMBL document CHEMBL2331195, “Lahorenoic acids A-C, ortho-dialkyl-substituted aromatic acids from the biocontrol strain Pseudomonas aurantiaca PB-St2” (J Nat Prod, 2013)
